# Source: PubChem BioAssay
# Most compounds without a hit are left out; they make up all but 1.9% or so of the library.
# Rpn11 inh: blocks the human proteasome subunit Rpn11; O00487; human 26S proteasome, Ub4-pepOG fluorescence polarization; 20S core pre-blocked with epoxomicin; inhibition, % at 20 µM; 0.59% of 360,000 active; AID 588493;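 active means inhibition at 20 µM, scaled to each plate's controls, above about 33%, limit read from the data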
# Target sequence (O00487 whole entry, looked up): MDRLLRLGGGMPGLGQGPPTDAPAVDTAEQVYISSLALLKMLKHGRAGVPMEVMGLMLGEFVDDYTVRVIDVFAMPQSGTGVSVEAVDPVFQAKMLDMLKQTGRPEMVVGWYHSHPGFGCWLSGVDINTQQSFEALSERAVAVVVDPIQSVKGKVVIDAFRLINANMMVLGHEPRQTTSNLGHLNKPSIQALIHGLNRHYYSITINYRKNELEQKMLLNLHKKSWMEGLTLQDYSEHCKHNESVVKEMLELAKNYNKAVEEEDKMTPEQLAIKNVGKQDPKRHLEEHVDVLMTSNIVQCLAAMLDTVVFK
# Rin1 Abl inh: inhibitors of human Rin1-Abl protein interaction; 0.4% of 360,000 active; inhibition, % at 7.35 µM; AID 588664; TR-FRET Rin1/Abl binding, biochemical; P00519+Q13671; in the data active means inhibition above about 5%, passing the limit was not always enough
# NadD inh: inhibitors of Staphylococcus aureus NadD; purified NadD enzyme, colorimetric absorbance read-out; inhibition, % at 20 µM; 0.78% of 360,000 active; AID 602399; in the data active means inhibition above about 26%
# ABHD5-PLIN5 inh: blocks binding of human ABHD5 to perilipin-5; Q00G26+Q8WTS1; Split G. princeps luciferase complementation, luminescence, 4 h; inhibition, % at 4 µM; 0.78% of 360,000 active;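 active means inhibition above the mean inhibition across every tested compound plus 3 SD, cut at about 22% in these data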
# XiGFP reactiv: reactivates the inactive X chromosome in mouse fibroblasts; AID 743238; activation, % at 7.58 µM; XiGFP mouse fibroblasts, % GFP-positive cells imaging, 3 d; cells co-treated with 5-aza-dC sensitizer; scaled so ellipticine positive control = 100%; 0.055% of 360,000 active;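 active means mean normalized replicate activation at least 10% and every replicate at or above 10%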
#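 System: XiGFP fibroblasts, SV40-immortalized. Medium: DMEM plus 5-aza-dC sensitizer. Doses: single point. Timing: 3 d treatment, 15 min room-temperature fixation. Control set: ellipticine 6 µM.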
# ABHD5-PLIN5 conf: ABHD5-PLIN5 interaction inhibition, confirmed; AID 651612; biochemical ABHD5-PLIN5 interaction, luminescence; shares compounds with ABHD5-PLIN5 inh; 67% of 2,200 active; inhibition, % at 4 µM; in the data active means inhibition above about 23%
# HNF4 counter: counter-screen for ABHD5-PLIN5 inhibitors: HNF4 split-luciferase. shares compounds with ABHD5-PLIN5 inh. 77% of 2,200 active. AID 651674. inhibition, % at 4 µM. HNF4 dimerization, luminescence, biochemical;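 active means mean inhibition across replicate wells exceeding the computed hit threshold, cut at about 13% in these data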;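 further: light from luciferase halves that rejoin when HNF4 fusion proteins dimerize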
# A number is an active result; - = inactive; . = no result shown.
SMILES,Rpn11 inh,Rin1 Abl inh,NadD inh,ABHD5-PLIN5 inh,XiGFP reactiv,ABHD5-PLIN5 conf,HNF4 counter
COc1ccc2c3c(n(C)c2c1)[C@H](CO)N(C(=O)C1CC1)CC31CCN(C(=O)Nc2cccc(F)c2)CC1,.,.,.,.,-,.,.
O=c1c2ccccc2sc2nc(C3CCCCC3)n(Cc3ccco3)c(=O)c12,-,-,-,26.4,.,36.5,42.6
O=C(CN1CCC2(CC1)OCCO2)c1ccc2cc[nH]c2c1,-,-,-,102,.,-,-
CSc1ccc(/C=N/NC(=O)c2cc(O)cc(O)c2)cc1,-,-,-,-,-,.,.
C=C(CCC(=O)c1ccccc1)C(=O)c1ccccc1,-,-,-,32,-,68,67
O=C1CC(c2ccco2)CC(O)=C1C=NCCN1CCNCC1 (stereo unspecified),-,-,-,-,.,.,.
CCOC(=O)Nc1ccc(C(=O)/C=C/c2ccccc2)cc1,-,-,-,42,-,60,44
CC(Oc1ccccc1)C(=O)Nc1nc(-c2ccccn2)cs1 (stereo unspecified),-,-,-,-,-,.,.
CN(C)c1ccc(/C=C/C(=O)c2cccnc2)cc1,.,-,-,-,-,.,.
Cc1nc(C)c(NC(=O)N2CCc3ccccc32)cc1NC(=O)N1CCc2ccccc21,-,-,-,-,.,.,.
CC(C)(C)c1cc(C(=O)CCN2CCOCC2)cc(C(C)(C)C)c1O,-,-,-,32,-,-,32
CC1=C(C(=O)Nc2ccccc2)C(c2ccc(C)o2)n2c(s/c(=C/c3ccccc3)c2=O)=N1 (stereo unspecified),-,-,-,-,.,.,.
N#C/C(=C\c1cccc(NC(=O)c2ccccc2Cl)c1)C(=O)NCCc1ccccc1,-,-,-,47,-,83,78
C=CCC1(C)C(=O)N(c2ccccc2)c2ccccc21 (stereo unspecified),-,-,-,31.6,.,-,-
O=C(C[n+]1cccc(CNC(=O)c2ccc(OC(F)F)cc2)c1)Nc1ccc(F)cc1,-,-,-,-,-,.,.
O=C(/C=C/c1ccccc1)NNC(=O)c1ccco1,-,-,-,-,-,.,.
O=C(N/N=C/C=C/c1ccco1)C(O)c1ccccc1 (stereo unspecified),-,-,-,34.9,.,47.2,59.6
Cc1c(C(=O)OC/C(O)=C(\C#N)c2nc3ccccc3[nH]2)oc2ccccc12,.,-,-,-,-,.,.
Cc1cc(=O)oc2c(C(=O)/C=C\c3cccs3)c(O)ccc12,-,-,-,39.1,-,39.1,45.4
CCC(=O)NC(=S)Nc1ccccc1F,-,-,-,-,.,.,.
COc1ccc2c3c([nH]c2c1)[C@H](CO)N(C(=O)C1CCCC1)CC31CN(Cc2cccc(F)c2)C1,.,.,.,.,-,.,.
O=C(C1CCCC1)N1CC2(C1)[C@H](c1ccccc1)[C@@H](CO)N2Cc1ccccc1F,.,.,.,.,-,.,.
O=S(=O)(O)c1cc(Cl)cc(N=Nc2ccc(O)cc2O)c1O,-,-,-,-,-,.,.
CCc1nc2sc3ccccc3c(=O)c2c(=O)n1Cc1ccco1,-,-,-,23.6,.,35.8,49.7
CCOc1cc(CNCCCN2CCOCC2)cc(Br)c1OCc1ccccc1Cl,-,-,-,30.1,-,-,17.4
Cc1ccccc1CS(=O)(=O)c1ncc(Cl)c(C(=O)Nc2ccc(F)cc2)n1,-,-,-,77,-,89,90
O=C(CSc1nc(-c2ccccc2)nc2ccc(F)cc12)Nc1cccc(C(=O)O)c1,-,-,-,-,-,.,.
COc1ccc(CCNC(=O)c2cccc(S(=O)(=O)N3CCOCC3)c2)cc1OC,-,-,-,27.1,-,-,-
CCOC(=O)C1=C(C)N=c2s/c(=C3\C(=O)Nc4ccccc43)c(=O)n2C1c1ccc2c(c1)OCO2 (stereo unspecified),-,-,-,26.7,.,-,-
COc1ccc(OC)c(NC(=O)c2nc(S(=O)(=O)Cc3ccccc3)ncc2Cl)c1,-,-,-,50,-,93,87
